Results from ChEMBL document CHEMBL1949593, “Stilbene-chalcone hybrids: design, synthesis, and evaluation as a new class of antimalarial scaffolds that trigger cell death through stage specific apoptosis” (J Med Chem, 2012).
The source made the active and inactive calls. The calls are words filed in the database; no cut-off is given here.

How the values were obtained:
[1] = Resistance index, ratio of IC50 for ring stage chloroquine-resistant Plasmodium falciparum INDO to IC50 for ring stage chloroquine-sensitive Plasmodium falciparum 3D7; assay type: functional
Plasmodium falciparum [2] = test: Induction of apoptosis in ring stage chloroquine-sensitive Plasmodium falciparum 3D7 assessed as disruption of mitochondrial membrane potential at 10 uM by JC-1 staining; assay type: functional, organism-based
In short: (§1)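 3D7 ring cultures were treated 24, 42 or 48 h, and trophozoite cultures 18 or 24 h. Parasites were stained with JC-1 for 20 min at 37 °C and viewed as wet mounts by fluorescence microscopy. Red-orange aggregate signal (590 nm) indicates intact ΔΨm; green monomer signal (525 nm) indicates dissipation.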

[3] = Resistance index, ratio of IC50 for ring stage chloroquine-resistant Plasmodium falciparum Dd2 to IC50 for ring stage chloroquine-sensitive Plasmodium falciparum 3D7; assay type: functional
Plasmodium falciparum [4] = test: Inhibition of RBC invasion of chloroquine-sensitive Plasmodium falciparum 3D7 schizonts at 10 uM treated for 8 hrs followed by washout measured after 48 hrs by Giemsa staining; assay type: functional, organism-based
In short: (§2)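 Highly synchronized 3D7 schizonts were exposed to drug for 8 h under normal culture conditions, alongside untreated controls. After a media wash, cultures were incubated for 48 h with or without drug. Giemsa-stained thin smears were examined microscopically for parasitemia and stage, and compared with control.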

Plasmodium falciparum [5] = test: Induction of internucleosomal fragmentation in ring stage chloroquine-sensitive Plasmodium falciparum 3D7 at 10 uM at 24 hrs by Hoechst 33342 staining; assay type: functional, organism-based
In short: (§3)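 3D7 trophozoite cultures were treated 18 or 24 h, and ring cultures 24, 42 or 48 h. Parasites were stained with Hoechst 33342 for 10 min at room temperature, washed with PBS, and smeared. Condensed or fragmented chromatin (blue, 460 nm) was viewed by fluorescence microscopy.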

Plasmodium falciparum [6] = test: Antimalarial activity against ring stage chloroquine-resistant Plasmodium falciparum INDO infected in human O positive erythrocytes after 48 hrs by SYBR green 1 fluorescence assay; assay type: functional, organism-based
In short: (§4)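 Ring-stage cultures were sorbitol-synchronized in O+ human erythrocytes in RPMI 1640 with 0.5% Albumax, hypoxanthine and gentamicin, then plated at 2% hematocrit and 1% parasitemia. Drugs were tested at 0–100 μM (final DMSO 0.4%) in triplicate for 48 h at 37 °C under 5% O2/5% CO2/90% N2. Read-out was SYBR Green I (ex 497/em 520 nm). IC50 was read visually as 50% growth inhibition, with chloroquine as control.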

Plasmodium falciparum [7] = test: Antimalarial activity against chloroquine-sensitive Plasmodium falciparum 3D7 assessed as merozoites egress at 10 uM treated for 8 hrs followed by washout measured after 48 hrs by Giemsa staining; assay type: functional, organism-based; in short: as §2
Plasmodium falciparum [8] = test: Induction of apoptosis in chloroquine-sensitive Plasmodium falciparum 3D7 trophozoites assessed as chromatin fragmentation at 10 uM at 18 hrs by Hoechst 33342 staining; assay type: functional, organism-based; in short: as §3
Plasmodium falciparum [9] = test: Growth inhibition of ring stage chloroquine-sensitive Plasmodium falciparum 3D7 at 10 uM treated for 24 hrs followed by washout measured after 72 hrs by Giemsa staining; assay type: functional, organism-based
In short: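 Synchronized 3D7 ring cultures were exposed for 18, 24 or 48 h, then washed free of drug. Cultures were kept under normal conditions to 96 h total. Giemsa-stained thin smears were read by counting 3000 cells; inhibition is relative to the matching drug-free control.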

Plasmodium falciparum [10] = test: Induction of apoptosis in chloroquine-sensitive Plasmodium falciparum 3D7 trophozoites assessed as chromatin condensation at 10 uM at 18 hrs by Hoechst 33342 staining; assay type: functional, organism-based; in short: as §3
Plasmodium falciparum [11] = test: Induction of apoptosis in ring stage chloroquine-sensitive Plasmodium falciparum 3D7 assessed as nuclear condensation at 10 uM at 24 hrs by Giemsa staining
Plasmodium falciparum [12] = test: Growth inhibition of chloroquine-sensitive Plasmodium falciparum 3D7 schizonts at 10 uM treated for 8 hrs following washout incubated for 48 hrs in drug free medium by SYBR green 1-based fluorescence assay; assay type: functional, organism-based
In short: (§5)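 Stage-specific exposure of synchronized 3D7: rings 48 h, trophozoites 24 h, schizonts 8 h. Drug was removed by media wash and cultures grew 48 h drug-free, in a separate triplicate set. Growth was read by SYBR Green I fluorescence and expressed as percent inhibition relative to drug-free control.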

Plasmodium falciparum [13] = test: Growth inhibition of ring stage chloroquine-sensitive Plasmodium falciparum 3D7 at 10 uM treated for 48 hrs following washout incubated for 48 hrs in drug free medium by SYBR green 1-based fluorescence assay; assay type: functional, organism-based; in short: as §5
Plasmodium falciparum [14] = test: Induction of apoptosis in chloroquine-sensitive Plasmodium falciparum 3D7 trophozoites assessed as nuclear condensation at 10 uM at 18 hrs by Giemsa staining; assay type: functional, organism-based
Plasmodium falciparum [15] = test: Induction of apoptosis in ring stage chloroquine-sensitive Plasmodium falciparum 3D7 assessed as chromatin condensation at 10 uM at 18 hrs by Hoechst 33342 staining; assay type: functional, organism-based
[16] = Therapeutic index, ratio of IC50 for […] cells to IC50 for ring stage chloroquine-sensitive Plasmodium falciparum 3D7; assay type: cell-based; settings: mouse, read-out: Ratio IC50
In short: (§6)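 HeLa or L929 fibroblasts were seeded at 10^4 cells per well in RPMI with 10% FBS, left overnight, then exposed 24 h at 37 °C, 5% CO2. MTT was added for 3 h; formazan was dissolved in DMSO and read at 570 nm. IC50 came from dose–response curves. Index = IC50(mammalian)/IC50(Pf 3D7, SYBR Green assay).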

Plasmodium falciparum [17] = test: Induction of internucleosomal fragmentation in chloroquine-sensitive Plasmodium falciparum 3D7 trophozoites at 10 uM at 24 hrs by Hoechst 33342 staining; assay type: functional, organism-based; in short: as §3
Plasmodium falciparum [18] = test: Reduction in parasitemia of chloroquine-sensitive Plasmodium falciparum 3D7 trophozoites at 10 uM after 48 hrs by Giemsa staining; assay type: functional, organism-based
Plasmodium falciparum [19] = test: Antimalarial activity against ring stage chloroquine-resistant Plasmodium falciparum Dd2 infected in human O positive erythrocytes after 48 hrs by SYBR green 1 fluorescence assay; assay type: functional, organism-based; settings: Dd2, 48 h; in short: as §4
[20] = Inhibition of Plasmodium falciparum falcipain-2 using benzyloxycarbonyl-Phe-Arg-7-amino-4-methyl coumarin hydrochloride as substrate preincubated for 10 mins prior substrate addition by fluorimetric assay
In short: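 Recombinant falcipain-2 (2 μg) was preincubated 10 min at room temperature with or without compound, in triplicate. Buffer was 100 mM sodium acetate pH 5.5 with 10 mM DTT and 1% final DMSO. Z-Phe-Arg-AMC was then added at 10 μM final. AMC release was read at ex 355/em 460 nm. IC50 was taken by visual matching of 50% inhibition.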

Plasmodium falciparum [21] = test: Antimalarial activity against chloroquine-sensitive Plasmodium falciparum 3D7 assessed as inhibition of schizonts growth at 10 uM treated for 8 hrs followed by washout measured after 48 hrs by Giemsa staining; assay type: functional, organism-based; in short: as §2
Plasmodium falciparum [22] = test: Reduction in parasitemia of ring stage chloroquine-sensitive Plasmodium falciparum 3D7 at 10 uM after 48 hrs by Giemsa staining; assay type: functional, organism-based
Plasmodium falciparum [23] = test: Induction of apoptosis in ring stage chloroquine-sensitive Plasmodium falciparum 3D7 assessed as chromatin fragmentation at 10 uM at 18 hrs by Hoechst 33342 staining; assay type: functional, organism-based
[24] = Therapeutic index, ratio of IC50 for human HeLa cells to IC50 for ring stage chloroquine-sensitive Plasmodium falciparum 3D7; assay type: cell-based; settings: read-out: Ratio IC50; in short: as §6
Plasmodium falciparum [25] = test: Growth inhibition of chloroquine-sensitive Plasmodium falciparum 3D7 trophozoites at 10 uM treated for 24 hrs followed by washout measured after 48 hrs by Giemsa staining; assay type: functional, organism-based
In short: (§7)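 Highly synchronized 3D7 cultures were exposed by stage: rings 48 h, trophozoites 24 h, schizonts 8 h. After a media wash, cultures grew 48 h in drug-free complete RPMI, in triplicate. Giemsa smears were read by counting 3000 cells per stage; pycnotic parasites were scored nonviable. Inhibition is percent of drug-free control.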

Plasmodium falciparum [26] = test: Antimalarial activity against ring stage chloroquine-sensitive Plasmodium falciparum 3D7 infected in human O positive erythrocytes after 48 hrs by SYBR green 1 fluorescence assay; assay type: functional, organism-based; settings: 3D7, 48 h
In short: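 P. falciparum 3D7 in O+ human erythrocytes in complete RPMI with Albumax at 37 °C under 5% O2/5% CO2. Culture was sorbitol-synchronized to rings and plated at 2% hematocrit, 1% parasitemia. Drug range was 0–100 μM with 0.4% final DMSO, in triplicate. After 48 h, SYBR Green I fluorescence was read (ex 497/em 520 nm). IC50 was taken by visual matching of 50% growth inhibition.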

Plasmodium falciparum [27] = test: Growth inhibition of chloroquine-sensitive Plasmodium falciparum 3D7 trophozoites at 10 uM treated for 24 hrs following washout incubated for 48 hrs in drug free medium by SYBR green 1-based fluorescence assay; assay type: functional, organism-based; in short: as §5
Plasmodium falciparum [28] = test: Growth inhibition of ring stage chloroquine-sensitive Plasmodium falciparum 3D7 at 10 uM treated for 48 hrs following washout incubated for 48 hrs in drug free medium by Giemsa staining; assay type: functional, organism-based; in short: as §7
Plasmodium falciparum [29] = test: Induction of apoptosis in chloroquine-sensitive Plasmodium falciparum 3D7 trophozoites assessed as disruption of mitochondrial membrane potential at 10 uM by JC-1 staining; assay type: functional, organism-based; in short: as §1
Plasmodium falciparum [30] = test: Growth inhibition of chloroquine-sensitive Plasmodium falciparum 3D7 schizonts at 10 uM treated for 8 hrs following washout incubated for 48 hrs in drug free medium by Giemsa staining; assay type: functional, organism-based; in short: as §7

**Q.** Which “Ratio IC50” value [1] does the source give for `COc1cc(OC)c(OC)cc1/C=C/C(=O)c1ccc(/C=C/c2cc(OC)c(OC(C)=O)c(OC)c2)cc1` here?
**A.** The value was 0.9.

**Q.** And the Activity (Plasmodium falciparum [2])?
**A.** Its Activity is “Active”.

**Q.** What about the “Ratio IC50” value [3] of the same compound?
**A.** The value was 1.

**Q.** What about the inhibition (Plasmodium falciparum [4]) of the same compound?
**A.** Its inhibition is “inactive”.

**Q.** And the Activity (Plasmodium falciparum [5])?
**A.** The Activity was “inactive”.

**Q.** And the IC50 (Plasmodium falciparum [6])?
**A.** Its IC50 is 1980 nM.

**Q.** And the inhibition (Plasmodium falciparum [7])?
**A.** The inhibition was “inactive”.

**Q.** And the Activity (Plasmodium falciparum [8])?
**A.** The Activity was “Active”.

**Q.** What about the “growth inhibition (GI)” value (Plasmodium falciparum [9]) of the same compound?
**A.** The value was “Active”.

**Q.** What about the Activity (Plasmodium falciparum [10]) of the same compound?
**A.** The Activity was “Active”.

**Q.** What about the Activity (Plasmodium falciparum [11]) of the same compound?
**A.** The Activity was “Active”.

**Q.** What about the “growth inhibition (GI)” value (Plasmodium falciparum [12]) of the same compound?
**A.** Its value is “inactive”.

**Q.** And the “growth inhibition (GI)” value (Plasmodium falciparum [13])?
**A.** The value was “Active”.

**Q.** What about the Activity (Plasmodium falciparum [14]) of the same compound?
**A.** Its Activity is “Active”.

**Q.** What about the Activity (Plasmodium falciparum [15]) of the same compound?
**A.** The Activity was “Active”.

**Q.** What about the selectivity ratio [16] of the same compound?
**A.** Its selectivity ratio is > 45.5.

**Q.** What about the Activity (Plasmodium falciparum [17]) of the same compound?
**A.** The Activity was “Active”.

**Q.** What about the Activity (Plasmodium falciparum [18]) of the same compound?
**A.** Its Activity is “Active”.

**Q.** And the IC50 (Plasmodium falciparum [19])?
**A.** Its IC50 is 2200 nM.

**Q.** And the IC50 [20]?
**A.** The IC50 was 25000 nM.

**Q.** What about the “growth inhibition (GI)” value (Plasmodium falciparum [21]) of the same compound?
**A.** The value was “inactive”.

**Q.** And the Activity (Plasmodium falciparum [22])?
**A.** The Activity was “Active”.

**Q.** And the Activity (Plasmodium falciparum [23])?
**A.** Its Activity is “Active”.

**Q.** And the selectivity ratio [24]?
**A.** Its selectivity ratio is > 45.5.

**Q.** What about the “growth inhibition (GI)” value (Plasmodium falciparum [25]) of the same compound?
**A.** Its value is “Active”.

**Q.** What about the IC50 (Plasmodium falciparum [26]) of the same compound?
**A.** Its IC50 is 2200 nM.

**Q.** And the “growth inhibition (GI)” value (Plasmodium falciparum [27])?
**A.** The value was “Active”.

**Q.** And the “growth inhibition (GI)” value (Plasmodium falciparum [28])?
**A.** The value was “Active”.

**Q.** And the Activity (Plasmodium falciparum [29])?
**A.** The Activity was “Active”.

**Q.** What about the “growth inhibition (GI)” value (Plasmodium falciparum [30]) of the same compound?
**A.** Its value is “inactive”.
